In the assay the test system is Mycobacterium tuberculosis. As to the kind of experiment: Antitubercular activity against Mycobacterium tuberculosis H37Rv ATCC 27294 by microplate alamar blue assay. The class given is functional. The procedure, abridged:
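Resazurin-based (Alamar Blue) colorimetric redox indicator used to assess growth of M. tuberculosis H37Rv. MIC (µg/mL) is taken as the lowest drug concentration that prevents a colour change from blue (no growth) to pink (growth).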

Values after ≈ are worked out from the molar mass of the structure shown. Where only a bound is given, the exact number is not on record here.

Turning to `Cc1c(C(=O)N/N=C/c2ccccc2)nnn1Nc1ccc(Br)cc1`, the minimum inhibitory concentration (MIC) was > 100 µg/mL.

For `Cc1c(C(=O)N/N=C/c2ccccc2)nnn1Nc1ccc(F)cc1`, the minimum inhibitory concentration (MIC) was > 100 µg/mL.

For `Cc1c(C(=O)N/N=C/c2ccc(Br)s2)nnn1Nc1ccc(Br)cc1`, the minimal inhibitory concentration (MIC) is > 100 µg/mL.

In the case of `Cc1c(C(=O)N/N=C/c2ccc(Br)s2)nnn1Nc1ccc(F)cc1`, the MIC is > 100 µg/mL.

`Cc1c(C(=O)N/N=C/c2ccco2)nnn1Nc1ccc(Br)cc1` registered an MIC of 25.5 µg/mL (≈ 65.5 µM).

Regarding `Cc1c(C(=O)N/N=C/c2ccco2)nnn1Nc1ccc(F)cc1`, the minimum inhibitory concentration (MIC) was found to be 12.5 µg/mL (≈ 38.1 µM).

As for `Cc1c(C(=O)N/N=C/c2ccc([N+](=O)[O-])o2)nnn1Nc1ccc(Br)cc1`, the minimum inhibitory concentration (MIC) came out at 6.25 µg/mL (≈ 14.4 µM).

`Cc1c(C(=O)N/N=C/c2ccc([N+](=O)[O-])o2)nnn1Nc1ccc(F)cc1` gave an MIC of 5 µg/mL (≈ 13.4 µM).

Take `Cc1c(C(=O)N/N=C/c2ccc([N+](=O)[O-])o2)nnn1Nc1ccccc1`: inhibition of growth (MIC) required 2.5 µg/mL (≈ 7.04 µM).

`Cc1c(C(=O)N/N=C/c2ccc(Br)s2)nnn1Nc1ccccc1` returned an MIC of 12.5 µg/mL (≈ 30.8 µM).

Molecule `Cc1c(C(=O)N/N=C/c2ccc([N+](=O)[O-])o2)nnn1Nc1ccc(Cl)cc1` registered a minimum inhibitory concentration (MIC) of 5 µg/mL (≈ 12.8 µM).

On to `Cc1c(C(=O)N/N=C/c2ccccc2)nnn1Nc1ccc(Cl)cc1`, for which the minimal inhibitory concentration (MIC) is > 100 µg/mL.

Turning to `Cc1c(C(=O)N/N=C/c2ccccc2)nnn1Nc1ccccc1`, the MIC is > 100 µg/mL.

As to `Cc1c(C(=O)N/N=C/c2ccc(Br)s2)nnn1Nc1ccc(Cl)cc1`, the MIC is > 100 µg/mL.

For `Cc1c(C(=O)N/N=C/c2ccco2)nnn1Nc1ccc(Cl)cc1`, the MIC is 12.5 µg/mL (≈ 36.3 µM).

In the case of `Cc1c(C(=O)N/N=C/c2ccco2)nnn1Nc1ccccc1`, it took 5 µg/mL (≈ 16.1 µM) to inhibit growth (MIC).

On to `CC[C@@H](CO)NCCN[C@@H](CC)CO` [ETHAMBUTOL], for which the MIC was determined as 2 µg/mL (≈ 9.79 µM).

With `CC(C)CCOc1ccc(NC(=S)Nc2ccc(OCCC(C)C)cc2)cc1` [TIOCARLIDE], inhibition of growth (MIC) required 2.5 µg/mL (≈ 6.24 µM).
